Assay results: ChEMBL document CHEMBL1149495, “Newly discovered orally active pure antiestrogens” (Bioorg Med Chem Lett, 2006)

Tests used:
Mus musculus [1] = experiment: Antagonist effect on estrogen activity assessed as inhibition of estrogen-stimulated uterine weight gain in ovariectomized mouse at 1 mg/kg, po; format: functional
Outline: (§1)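 Ovariectomized mice given 0.1 lg 17b-estradiol benzoate sc in peanut oil plus oral test compound in 5% gum arabic-water suspension, once daily for three consecutive days. Uteri weighed about 24 h after last dose. % inhibition = 100·(1−(T−C)/(E−C)), using uterine weight gain per body weight. C is vehicle. Mean ± SEM.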

[2] = (§2) AUC in Sprague-Dawley rat at 10 mg/kg, iv; format: ADME, organism-based, Plasma; parameters: dose 10 mg/kg, route intravenous; conditions: Sprague-Dawley, plasma
Outline: (§3)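 Sprague–Dawley rats dosed as a solution in water/PEG200/EtOH (3:6:1), intravenously at 10 mg/kg or orally at 20 mg/kg. Plasma AUC of intact compound; total clearance also derived from iv data and bioavailability from po/iv AUC.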

[3] = biological target: T1, Estrogen receptor (Homo sapiens) (UniProt P03372); experiment: Displacement of [3H]estradiol from recombinant ERalpha relative to estradiol
T1 sequence (whole entry): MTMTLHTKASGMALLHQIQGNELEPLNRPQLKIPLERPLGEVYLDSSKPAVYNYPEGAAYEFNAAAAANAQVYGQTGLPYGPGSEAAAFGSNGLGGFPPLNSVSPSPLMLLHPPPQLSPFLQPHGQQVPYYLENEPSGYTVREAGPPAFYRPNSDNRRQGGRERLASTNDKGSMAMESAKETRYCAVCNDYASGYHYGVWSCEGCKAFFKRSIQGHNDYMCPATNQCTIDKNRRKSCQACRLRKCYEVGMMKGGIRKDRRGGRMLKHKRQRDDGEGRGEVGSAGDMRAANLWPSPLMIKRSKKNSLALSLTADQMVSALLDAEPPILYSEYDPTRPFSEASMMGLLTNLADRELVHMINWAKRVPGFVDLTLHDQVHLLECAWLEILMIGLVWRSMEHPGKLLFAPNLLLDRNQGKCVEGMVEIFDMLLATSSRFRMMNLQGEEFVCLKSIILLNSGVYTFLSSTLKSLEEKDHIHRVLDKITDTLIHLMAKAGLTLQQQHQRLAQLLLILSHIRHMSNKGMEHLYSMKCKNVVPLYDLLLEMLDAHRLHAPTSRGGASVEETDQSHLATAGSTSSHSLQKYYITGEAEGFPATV
Outline: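 Competitive radiometric binding assay using human recombinant ERα, with [3H]estradiol displaced by the test compound. Result is expressed as relative binding affinity (%), with estradiol set to 100.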

Mus musculus [4] = experiment: Antagonist effect on estrogen activity assessed as inhibition of estrogen-stimulated uterine weight gain in ovariectomized mouse at 10 mg/kg, po; format: functional; outline: as §1
[5] = AUC in cynomolgus monkey at 3 mg/kg, po; format: ADME, organism-based, Macaca fascicularis; parameters: dose 3 mg/kg, route oral; conditions: plasma
Outline: (§4)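 Cynomolgus monkeys given 3 mg/kg intravenously or orally as a solution in water/PEG200/EtOH (4:8:3). Plasma AUC of intact compound; after oral dosing the 17-position metabolite was also quantified, and bioavailability was calculated from po versus iv AUC.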

[6] = AUC in cynomolgus monkey at 3 mg/kg, iv; format: ADME, organism-based, Macaca fascicularis; parameters: dose 3 mg/kg, route intravenous; conditions: plasma; outline: as §4
[7] = AUC in CD1 mouse at 10 mg/kg, iv; format: ADME, organism-based; parameters: dose 10 mg/kg, route intravenous; conditions: plasma
Outline: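 CD-1 mice dosed intravenously at 10 mg/kg as a solution in water/PEG200/EtOH (3:6:1). Plasma AUC of intact compound.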

[8] = Bioavailability in Sprague-Dawley rat; format: ADME, organism-based; conditions: in vivo
Outline: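 Sprague–Dawley rats were given the compound as a solution in water/PEG200/EtOH (3:6:1), 10 mg/kg iv and 20 mg/kg po. Plasma AUC was determined for each route.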

[9] = (§5) AUC in Sprague-Dawley rat at 20 mg/kg, po; format: ADME, organism-based, Plasma; parameters: dose 20 mg/kg, route oral; conditions: Sprague-Dawley, plasma; outline: as §3
Mus musculus [10] = experiment: Antagonist effect on estrogen activity assessed as inhibition of estrogen-stimulated uterine weight gain in ovariectomized mouse at 3 mg/kg, po; format: functional; outline: as §1
[11] = Total clearance in Sprague-Dawley rat at 10 mg/kg, iv; format: ADME, organism-based; parameters: dose 10 mg/kg, route intravenous; conditions: in vivo
Outline: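 Sprague–Dawley rats were given a single iv dose as a solution in water/PEG200/EtOH (3:6:1). Total clearance was derived alongside plasma AUC.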

[12] = Bioavailability in CD1 mouse; format: ADME, organism-based; conditions: in vivo
Outline: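 CD-1 mice were dosed orally at 30 mg/kg as a suspension in 5% gum arabic, and intravenously at 10 mg/kg as a solution in water/PEG200/EtOH (3:6:1). Plasma AUC of the intact compound was measured for each route. The 17-keto or 17-hydroxy metabolite was also monitored.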

[13] = Bioavailability in cynomolgus monkey; format: ADME, organism-based, Macaca fascicularis; conditions: in vivo
Outline: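 Cynomolgus monkeys received 3 mg/kg by both the oral and intravenous routes, as a solution in water/PEG200/EtOH (4:8:3). Plasma AUC of the intact compound and of the interconverting 17-keto/17-hydroxy metabolite was measured.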

[14] = AUC in CD1 mouse at 30 mg/kg, po; format: ADME, organism-based; parameters: dose 30 mg/kg, route oral; conditions: plasma
Outline: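 CD-1 mice dosed orally at 30 mg/kg as a suspension in 5% gum arabic. Plasma AUC measured for intact compound and separately for its 17-position metabolite (17-keto/17-hydroxy interconversion product).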

Mus musculus [15] = experiment: Agonist effect on estrogen activity assessed as stimulation of uterine weight gain in ovariectomized mouse at 17 mg/kg, sc relative to control; format: functional; conditions: route subcutaneous
Outline: (§6)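 Ovariectomized mice dosed sc once daily for three consecutive days with test compound in 10% EtOH-peanut oil. Uteri weighed about 24 h after last dose. Uterine weight gain per body weight expressed as % = 100·(T−C)/(E−C), E being the 17b-estradiol benzoate response and C vehicle. Mean ± SEM. Difference from vehicle tested by Student's t test (P < 0.05).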

Mus musculus [16] = experiment: Agonist effect on estrogen activity assessed as stimulation of uterine weight gain in ovariectomized mouse at 50 mg/kg, sc relative to control; format: functional; conditions: route subcutaneous; outline: as §6
Rattus norvegicus [17] = experiment: as §2; format: ADME, organism-based, Plasma; parameters: dose 10 mg/kg, route intravenous; conditions: in vivo; outline: as §3
Rattus norvegicus [18] = experiment: as §5; format: ADME, organism-based, Plasma; parameters: dose 20 mg/kg, route oral; conditions: in vivo; outline: as §3

| SMILES | inhibition in vivo at 1 mg/kg (Mus musculus [1]) [%] | AUC [2] [µg·h/mL] | RBA [3] [%] | inhibition in vivo at 10 mg/kg (Mus musculus [4]) [%] | AUC [5] [ng·h/mL] | AUC [6] [ng·h/mL] | AUC [7] [µg·h/mL] | bioavailability [8] [%] | AUC [9] [µg·h/mL] | inhibition in vivo at 3 mg/kg (Mus musculus [10]) [%] | clearance [11] [mL/min/kg] | bioavailability [12] [%] | bioavailability [13] [%] | AUC [14] [µg·h/mL] | Activity (Mus musculus [15]) [%] | Activity (Mus musculus [16]) [%] | AUC (Rattus norvegicus [17]) [µg·h/mL] | AUC (Rattus norvegicus [18]) [µg·h/mL] |
| --- | --- | --- | --- | --- | --- | --- | --- | --- | --- | --- | --- | --- | --- | --- | --- | --- | --- | --- |
| C[C@]12CC[C@@H]3c4ccc(O)cc4C[C@@H](CCCCCCCC[C@@H](CCCC(F)(F)C(F)(F)C(F)(F)C(F)(F)F)C(=O)O)[C@H]3[C@@H]1CC[C@@H]2O | 59 | 146 | 1.1 | 99 | 420 | 88000 | 244 | 33 | 98 | 93 | 1.23 | 37 | 0.48 | 274 | 4 |  |  |  |
| C[C@]12CC[C@@H]3c4ccc(O)cc4C[C@@H](CCCCCCCC[C@H](CCCC(F)(F)C(F)(F)C(F)(F)C(F)(F)F)C(=O)O)[C@H]3[C@@H]1CC[C@@H]2O | 58 | 254 | 1 | 103 | 300 |  | 447 | 37 | 190 | 88 | 0.65 | 35 |  | 470 | 3 |  |  |  |
| C[C@]12CC[C@@H]3c4ccc(O)cc4C[C@@H](CCCCCCCCCC(CCCC(F)(F)C(F)(F)C(F)(F)C(F)(F)F)C(=O)O)[C@H]3[C@@H]1CC[C@@H]2O (stereo partly specified) | 27 |  | 0.7 | 85 |  |  |  |  |  | 42 |  |  |  |  |  |  |  |  |
| C[C@]12CC[C@@H]3c4ccc(O)cc4C[C@@H](CCCCCCCCC(CCC(F)(F)C(F)(F)C(F)(F)C(F)(F)F)C(=O)O)[C@H]3[C@@H]1CC[C@@H]2O (stereo partly specified) | 55 |  | 0.6 | 98 |  |  |  |  |  | 80 |  |  |  |  |  |  |  |  |
| C[C@]12CC[C@@H]3c4ccc(O)cc4C[C@@H](CCCCCCCCCC(CCCC(F)(F)C(F)(F)F)C(=O)O)[C@H]3[C@@H]1CC[C@@H]2O (stereo partly specified) | 22 |  | 1.4 | 80 |  |  |  |  |  | 30 |  |  |  |  |  |  |  |  |
| C[C@]12CC[C@@H]3c4ccc(O)cc4C[C@@H](CCCCCCCC[C@@H](CCCC(F)(F)C(F)(F)C(F)(F)C(F)(F)F)C(=O)O)[C@H]3[C@@H]1CCC2=O | 54 | 50 | 1 | 96 | 2420 | 77000 | 389 | 32 | 32 | 85 |  | 40 | 3.1 | 468 |  | 1 |  |  |
| C[C@]12CC[C@@H]3c4ccc(O)cc4C[C@@H](CCCCCCCCCC(CCC(F)(F)C(F)(F)C(F)(F)C(F)(F)F)C(=O)O)[C@H]3[C@@H]1CC[C@@H]2O (stereo partly specified) | 27 |  | 0.7 | 92 |  |  |  |  |  | 49 |  |  |  |  |  |  |  |  |
| C[C@]1(c2ccc(O)cc2)CSc2cc(O)ccc2[C@H]1CCCCCCCCC(CCCC(F)(F)C(F)(F)F)C(=O)O (stereo partly specified) | 11 |  |  | 77 |  |  |  |  |  | 41 |  |  |  |  |  |  | 228 | 209 |
| C[C@]12CC[C@@H]3c4ccc(O)cc4C[C@@H](CCCCCCCCC(CCCC(F)(F)C(F)(F)C(F)(F)C(F)(F)F)C(=O)O)[C@H]3[C@@H]1CC[C@@H]2O (stereo partly specified) | 64 | 207 | 1.4 | 96 |  |  |  | 35 | 144 | 87 | 0.817 |  |  |  | 4 |  |  |  |
| C[C@]12CC[C@@H]3c4ccc(O)cc4C[C@@H](CCCCCCCCC[S+]([O-])CCCC(F)(F)C(F)(F)F)[C@H]3[C@@H]1CC[C@@H]2O (stereo partly specified) [FULVESTRANT] | 11 |  |  | 54 |  |  |  |  |  | 29 |  |  |  |  |  |  | 5.3 | 1.7 |
| C[C@]12CC[C@@H]3c4ccc(O)cc4C[C@@H](CCCCCCCCC(CCCC(F)(F)C(F)(F)F)C(=O)O)[C@H]3[C@@H]1CC[C@@H]2O (stereo partly specified) | 37 |  | 0.8 | 87 |  |  |  |  |  | 67 |  |  |  |  |  |  |  |  |
